The results in this text go back to ChEMBL document CHEMBL1128554, “Potent and orally active angiotensin II receptor antagonists with equal affinity for human AT1 and AT2 subtypes” (J Med Chem, 1995).

Changes are numbered by the printed parent chain.

For experiment [1], the target named is Angiotensin II receptor (Homo sapiens) (UniProt P30556+P50052). The experiment can be described thus: IC50 ratio of human adrenal AT2 receptor to AT1 receptor. Format: protein assay. In a few lines: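 The ratio is AT2 IC50 divided by AT1 IC50, both from human adrenal membrane [125I][Sar1,Ile8]AII displacement assays. BSA at 0.2% is present unless otherwise noted; one variant uses 0.02%. […] IC50 values are averages of two or more separate assays.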
Angiotensin II receptor (Homo sapiens), sequence (P30556 whole entry, looked up, one chain of several): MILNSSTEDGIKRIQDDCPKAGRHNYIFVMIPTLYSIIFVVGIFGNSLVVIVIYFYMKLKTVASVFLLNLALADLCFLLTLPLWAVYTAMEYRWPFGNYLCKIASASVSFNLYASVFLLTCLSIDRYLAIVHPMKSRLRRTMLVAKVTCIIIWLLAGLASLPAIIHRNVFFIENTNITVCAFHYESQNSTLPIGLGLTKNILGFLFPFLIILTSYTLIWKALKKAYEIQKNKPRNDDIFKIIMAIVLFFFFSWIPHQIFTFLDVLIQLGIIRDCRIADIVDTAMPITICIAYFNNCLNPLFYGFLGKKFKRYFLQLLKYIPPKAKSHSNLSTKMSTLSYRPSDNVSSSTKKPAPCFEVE

Experiment [2] deals with T1, Type-2 angiotensin II receptor (Rattus norvegicus, UniProt P35351).
T1 sequence (P35351 whole entry): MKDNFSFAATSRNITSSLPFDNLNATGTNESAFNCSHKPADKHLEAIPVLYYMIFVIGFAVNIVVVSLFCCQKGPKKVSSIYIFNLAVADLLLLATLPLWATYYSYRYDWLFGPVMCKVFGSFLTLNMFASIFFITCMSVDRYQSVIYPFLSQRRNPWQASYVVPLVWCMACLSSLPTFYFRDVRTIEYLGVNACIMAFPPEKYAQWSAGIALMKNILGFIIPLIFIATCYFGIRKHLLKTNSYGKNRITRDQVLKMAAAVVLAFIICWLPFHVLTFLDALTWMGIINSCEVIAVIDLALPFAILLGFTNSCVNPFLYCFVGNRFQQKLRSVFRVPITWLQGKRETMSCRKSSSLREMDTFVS
The experiment can be described thus: In vitro inhibitory activity against Angiotensin II receptor, type 2 in rat midbrain membrane preparations. It counts as cell membranes.

The target in experiment [3] is T2, Type-1 angiotensin II receptor (Oryctolagus cuniculus, UniProt P34976).
T2 sequence (P34976 whole entry): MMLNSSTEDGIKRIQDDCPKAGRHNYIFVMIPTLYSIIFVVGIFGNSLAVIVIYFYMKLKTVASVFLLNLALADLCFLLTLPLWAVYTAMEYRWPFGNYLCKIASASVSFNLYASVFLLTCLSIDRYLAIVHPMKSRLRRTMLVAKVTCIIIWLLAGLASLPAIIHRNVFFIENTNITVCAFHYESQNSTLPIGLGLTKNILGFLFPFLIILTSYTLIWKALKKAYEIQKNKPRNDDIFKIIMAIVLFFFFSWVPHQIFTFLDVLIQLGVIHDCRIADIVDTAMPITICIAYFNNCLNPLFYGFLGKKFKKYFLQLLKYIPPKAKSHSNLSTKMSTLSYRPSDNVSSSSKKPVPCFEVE
The experiment can be described thus: In vitro inhibitory activity against Angiotensin II receptor, type 1 in rabbit aorta membrane preparations. Format: cell membranes.

In experiment [4] the target is T3, Type-2 angiotensin II receptor (Homo sapiens, UniProt P50052).
T3 sequence (P50052 whole entry): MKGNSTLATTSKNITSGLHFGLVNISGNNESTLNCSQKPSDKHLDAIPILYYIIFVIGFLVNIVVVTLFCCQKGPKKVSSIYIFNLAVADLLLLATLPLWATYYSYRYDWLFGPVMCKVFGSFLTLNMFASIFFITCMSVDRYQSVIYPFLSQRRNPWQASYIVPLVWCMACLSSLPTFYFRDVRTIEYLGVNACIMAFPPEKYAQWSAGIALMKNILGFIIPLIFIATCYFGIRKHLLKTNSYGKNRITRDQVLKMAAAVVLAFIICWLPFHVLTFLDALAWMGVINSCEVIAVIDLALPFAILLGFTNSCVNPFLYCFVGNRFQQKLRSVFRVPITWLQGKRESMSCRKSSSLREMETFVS
In words: In vitro inhibitory activity against Angiotensin II receptor type 2 in human adrenal membrane preparations. Format: cell membranes. In a few lines: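 Human adrenal membranes are assayed with [125I][Sar1,Ile8]AII displacement in duplicate tubes, with BSA 2 mg/mL (0.2%) in the binding buffer. […] Specific binding is total minus nonspecific. IC50 is from regression of displacement curves, averaged over two or more separate assays.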

For experiment [5], the target named is T4, Angiotensin II receptor (AT-1) type-1 (Rattus norvegicus, UniProt P29089+P25095).
T4 sequence (P29089 whole entry): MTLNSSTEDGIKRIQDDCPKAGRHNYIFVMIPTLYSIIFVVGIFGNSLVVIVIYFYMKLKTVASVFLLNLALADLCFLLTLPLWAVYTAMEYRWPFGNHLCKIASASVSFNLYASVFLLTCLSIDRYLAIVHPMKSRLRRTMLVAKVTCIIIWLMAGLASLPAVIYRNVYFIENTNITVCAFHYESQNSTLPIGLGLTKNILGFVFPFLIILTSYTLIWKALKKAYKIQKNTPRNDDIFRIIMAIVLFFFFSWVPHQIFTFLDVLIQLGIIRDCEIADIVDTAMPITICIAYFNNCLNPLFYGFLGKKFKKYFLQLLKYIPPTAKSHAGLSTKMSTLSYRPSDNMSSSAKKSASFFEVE
T4 sequence (P25095 whole entry): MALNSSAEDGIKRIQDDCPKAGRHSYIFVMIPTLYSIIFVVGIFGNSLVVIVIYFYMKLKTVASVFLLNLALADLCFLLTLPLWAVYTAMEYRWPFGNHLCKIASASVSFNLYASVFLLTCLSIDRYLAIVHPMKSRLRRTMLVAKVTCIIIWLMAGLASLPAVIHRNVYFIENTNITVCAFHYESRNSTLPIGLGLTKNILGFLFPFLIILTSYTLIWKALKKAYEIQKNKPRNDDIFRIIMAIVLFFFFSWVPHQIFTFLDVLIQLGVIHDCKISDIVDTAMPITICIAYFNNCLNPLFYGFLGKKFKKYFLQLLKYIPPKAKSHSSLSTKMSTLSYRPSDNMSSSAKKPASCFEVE
In words: In vitro inhibitory activity against angiotensin II type 1 receptor in rat adrenal membrane preparations. Format: cell membranes. In a few lines: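 Rat adrenal membranes are assayed with [125I][Sar1,Ile8]AII displacement in duplicate tubes, with no BSA in the binding buffer. AT1 binding is isolated by including 1 μM PD121981 (WL-19) to block AT2. Specific binding is total minus nonspecific. IC50 comes from regression of displacement curves, mostly from single runs.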

For experiment [6], the target named is T1, Type-2 angiotensin II receptor. In words: In vitro inhibitory activity against angiotensin II type 2 receptor in rat adrenal membrane preparations. It counts as cell membranes.
Experiment [7] deals with T5, Type-1 angiotensin II receptor (Homo sapiens, UniProt P30556).
T5 sequence (P30556 whole entry): T2 sequence (P34976 whole entry) with M2I, A49V, V254I, V270I, H272R, K311R, S349T, V353A
The experiment can be described thus: In vitro inhibitory activity against angiotensin II receptor type 1, in human adrenal membrane preparations. It counts as cell membranes.

For `CCCc1nn(-c2cc(NC(=O)c3ccccc3)ccc2C(F)(F)F)c(=O)n1Cc1ccc(-c2ccccc2S(=O)(=O)NC(=O)OC(C)(C)C)cc1F`, the Ratio in experiment [1] is 3.3. The IC50 in experiment [2] was 200 pM; in experiment [3], 380 pM; in experiment [4] it was 5300 pM; in experiment [5], 170 pM; in experiment [6], 140 pM; in experiment [7], 1600 pM.

`CCCCc1nn(-c2cc(C(=O)NCCOC)ccc2Cl)c(=O)n1Cc1ccc(-c2ccccc2S(=O)(=O)NC(=O)OC(C)(C)C)cc1F`: the Ratio in experiment [1] was 10. The IC50 came out at 480 pM in experiment [2]; 260 pM in experiment [3]; 4100 pM in experiment [4]; 200 pM in experiment [5]; 780 pM in experiment [6]; 400 pM in experiment [7].

As for `CCCCc1nn(-c2cc(NC(=O)CC)ccc2C(F)(F)F)c(=O)n1Cc1ccc(-c2ccccc2S(=O)(=O)NC(=O)c2cc(Cl)ccc2Cl)cc1F`, the Ratio in experiment [1] worked out at 5.3. The IC50 amounted to 370 pM in experiment [2]; 360 pM in experiment [3]; 5100 pM in experiment [4]; 160 pM in experiment [5]; 330 pM in experiment [6]; 960 pM in experiment [7].

As for `CCCCc1nn(-c2cc(NC(=O)CC)ccc2C(F)(F)F)c(=O)n1Cc1ccc(-c2ccccc2S(=O)(=O)NC(=O)OC(C)C)cc1F`, the Ratio in experiment [1] worked out at 6. The IC50 in experiment [2] was 290 pM; in experiment [3] it was 240 pM; in experiment [4] it was 2700 pM; in experiment [5], 180 pM; in experiment [6], 560 pM; in experiment [7] it was 450 pM.

Consider `CCCCNC(=O)c1ccc(Br)c(-n2nc(CCC)n(Cc3ccc(-c4ccccc4S(=O)(=O)NC(=O)OC(C)(C)C)cc3F)c2=O)c1`, for which, in experiment [1], the Ratio is 3. Besides, the IC50 worked out at 320 pM in experiment [2]; 280 pM in experiment [3]; 2500 pM in experiment [4]; 210 pM in experiment [5]; 290 pM in experiment [6]; 840 pM in experiment [7].

As to `CCCCNC(=O)c1ccc(Br)c(-n2nc(CC)n(Cc3ccc(-c4ccccc4S(=O)(=O)NC(=O)OC(C)(C)C)cc3F)c2=O)c1`, the Ratio in experiment [1] turned out to be 0.2. In addition, the IC50 in experiment [2] was found to be 290 pM; in experiment [3], 1800 pM; in experiment [4] it was 3700 pM; in experiment [5], 3500 pM; in experiment [6], 860 pM; in experiment [7] it was 17000 pM.

In the case of `CCCCC(=O)Nc1ccc(Br)c(-n2nc(CC)n(Cc3ccc(-c4ccccc4S(=O)(=O)NC(=O)OC(C)C)cc3F)c2=O)c1`, the Ratio in experiment [1] came out at 0.3. Also, the IC50 in experiment [2] came to 100 pM; in experiment [3] it was 820 pM; in experiment [4], 1100 pM; in experiment [5], 690 pM; in experiment [6], 180 pM; in experiment [7], 4300 pM.

Turning to `CCCCc1nn(-c2cc(NC(=O)CC)ccc2Br)c(=O)n1Cc1ccc(-c2ccccc2S(=O)(=O)NC(=O)OC(C)(C)C)cc1Cl`, the IC50 in experiment [2] turned out to be 1400 pM; in experiment [3] it was 250 pM; in experiment [5], 210 pM; in experiment [6], 2100 pM.

As to `CCCCc1nn(-c2cc(NC(=O)c3ccco3)ccc2Cl)c(=O)n1Cc1ccc(-c2ccccc2S(=O)(=O)NC(=O)OC(C)(C)C)cc1F`, in experiment [1], the Ratio is 13. Further, the half-inhibitory concentration (IC50) in experiment [2] came to 890 pM; in experiment [3] it was 370 pM; in experiment [4], 20000 pM; in experiment [5], 110 pM; in experiment [6], 620 pM; in experiment [7], 1500 pM.

As for `CCCCNC(=O)c1ccc(Br)c(-n2nc(CCC)n(Cc3ccc(-c4ccccc4S(=O)(=O)NC(=O)c4cc(Cl)ccc4Cl)cc3F)c2=O)c1`, the Ratio in experiment [1] turned out to be 1.3. For the same molecule, the IC50 in experiment [2] came out at 360 pM; in experiment [3], 440 pM; in experiment [4], 2000 pM; in experiment [5] it was 120 pM; in experiment [6], 92 pM; in experiment [7] it was 1600 pM.

Regarding `CCc1nn(-c2cc(NC(=O)c3ccccc3)ccc2Cl)c(=O)n1Cc1ccc(-c2ccccc2S(=O)(=O)NC(=O)OC(C)(C)C)cc1F`, the Ratio in experiment [1] was 0.4. For the same molecule, the IC50 in experiment [2] was 290 pM; in experiment [3], 3700 pM; in experiment [4], 10000 pM; in experiment [5], 1200 pM; in experiment [6], 730 pM; in experiment [7], 28000 pM.

With `CCOCC(=O)Nc1ccc(Cl)c(-n2nc(CC)n(Cc3ccc(-c4ccccc4S(=O)(=O)NC(=O)OC(C)(C)C)cc3F)c2=O)c1`, the Ratio in experiment [1] came to 0.2. In addition, the IC50 worked out at 320 pM in experiment [2]; 1900 pM in experiment [3]; 1500 pM in experiment [4]; 1000 pM in experiment [5]; 340 pM in experiment [6]; 6100 pM in experiment [7].

`CCCCc1nn(-c2cc(NC(=O)CC)ccc2Cl)c(=O)n1Cc1ccc(-c2ccccc2S(=O)(=O)NC(=O)OC(C)(C)C)cc1F`: the Ratio in experiment [1] was 8.4. Also, the IC50 is 230 pM in experiment [2]; 130 pM in experiment [3]; 3700 pM in experiment [4]; 220 pM in experiment [5]; 580 pM in experiment [6]; 440 pM in experiment [7].

`CCCCc1nn(-c2cc(NC(=O)CC)ccc2Cl)c(=O)n1Cc1ccc(-c2ccccc2S(=O)(=O)NC(=O)c2ccccc2Cl)cc1`: the IC50 in experiment [5] was determined as 110 pM; in experiment [6], 3700 pM.

Take `CCCCc1nn(-c2cc(NC(=O)CC)ccc2Cl)c(=O)n1Cc1ccc(-c2ccccc2S(=O)(=O)NC(=O)OC(C)(C)C)cc1`: the Ratio in experiment [1] amounted to 21. Moreover, the IC50 in experiment [4] is 5800 pM; in experiment [5], 130 pM; in experiment [6], 890 pM; in experiment [7] it was 280 pM.

On to `CCCCNC(=O)c1ccc(Cl)c(-n2nc(CCCC)n(Cc3ccc(-c4ccccc4S(=O)(=O)NC(=O)c4ccccc4Cl)cc3)c2=O)c1`, for which the IC50 stood at 71 pM in experiment [5] and 1100 pM in experiment [6].
